Assay results taken from ChEMBL document CHEMBL1671798, “A competition assay to identify amyloidogenesis inhibitors by monitoring the fluorescence emitted by the covalent attachment of a stilbene derivative to transthyretin” (Bioorg Med Chem, 2011).

What was measured:
[1] = target: Transthyretin (Homo sapiens) (UniProt P02766); test: Displacement of S-phenyl 3-(4-hydroxy-3,5-dimethylstyryl)benzothioate from human TTR assessed as fluorescence at 37 degC after 3 hrs; set-up: concentration or dose not given beside the values
Outline: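 Commercial human serum with endogenous TTR (about 7.5 µM, as measured). Test compound (15 µM final) and S2 (5 µM final) were both added from DMSO stocks. Conjugate fluorescence was read every 10 min over 8 h on a plate reader. The 3 h value is given as % competition fluorescence.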

[2] = target: Transthyretin (Homo sapiens) (UniProt P02766); test: Displacement of 4-fluorophenyl 3-(4-hydroxy-3,5-dimethylstyryl)benzoate from recombinant TTR assessed as fluorescence at 37 degC after 3 hrs; set-up: concentration or dose not given beside the values
Outline: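 Recombinant WT-TTR from E. coli at 3.6 µM in 10 mM sodium phosphate, 100 mM KCl, 1 mM EDTA, pH 7.0. Test compound (7.2 µM final, added from DMSO) was preincubated 4 h at 25 °C with slow vortexing. S1 (7.2 µM final) was then added. Fluorescence (ex 328/em 384 nm) was read every 10 min for 8 h at 37 °C. The 3 h value is given as % competition fluorescence.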

[3] = target: Transthyretin (Homo sapiens) (UniProt P02766); test: Inhibition of wild type-TTR expressed in Escherichia coli assessed as amyloid fibril formation at pH 4.4 at 7. 2 uM after 72 hrs by acid-mediated aggregation assay relative to control; set-up: scale not given: the % may be the effect or the level left

SMILES	Activity [1] [%]	Activity [2] [%]	Activity [3] [%]
Cc1cccc(Nc2ccccc2C(=O)O)c1C	96	65	7
COc1c(Br)cc(C(=O)Nc2cc(Br)c(O)c(Br)c2)cc1Br	44	4	10
Brc1cc(Br)cc(Nc2ccccc2)c1	100	76	
CC(C(=O)O)c1ccc(-c2ccccc2)c(F)c1 (stereo unspecified)	96	93	29
O=C(Nc1ccccc1)c1cc(Br)c(O)c(Br)c1	61	42	
Nc1cccc(C(=O)Nc2cc(Br)c(O)c(Br)c2)c1	24	35	25
O=C(O)c1ccc(C(=O)Nc2cc(Br)c(O)c(Br)c2)cc1	45	57	11
O=C(Nc1cc(Br)c(O)c(Br)c1)c1ccccc1O	29	2	2
O=C(O)Cc1ccccc1Nc1c(Cl)cccc1Cl	99	85	17
Cc1cc(Oc2ccccc2)cc(C)c1O	81	76	
O=C(Nc1cc(Br)c(O)c(Br)c1)c1ccc(O)cc1	16	32	21
O=C(Nc1cc(Br)c(O)c(Br)c1)c1cccc(Cl)c1	28	13	8
O=C(O)c1cc(-c2ccc(F)cc2F)ccc1O	86	75	2
Oc1c(Br)cc(CCc2cccc(C(F)(F)F)c2)cc1Br	3	-6	1
O=C(Nc1ccccc1)Nc1cc(Br)c(O)c(Br)c1	100	82	9
O=C(O)c1cccc(C(=O)Nc2cc(Br)c(O)c(Br)c2)c1	85	77	11
COc1cc(CCc2cc(Br)c(O)c(Br)c2)cc(OC)c1	30	3	1
O=C(Nc1cc(Br)c(O)c(Br)c1)c1cccc(O)c1	18	26	9
O=C(Nc1cc(Br)c(O)c(Br)c1)c1cccc(F)c1	54	18	13
O=C(Nc1cc(Br)c(O)c(Br)c1)c1cccc(Br)c1	28	13	8
Oc1c(Br)cc(/C=C/c2ccc(Br)cc2)cc1Br	2	-6	2
Cc1cccc(CCc2cc(Br)c(O)c(Br)c2)c1	2	-7	3
Cc1ccc(Cl)c(Nc2ccccc2C(=O)O)c1Cl	85	62	3
Oc1c(Br)cc(CCc2ccc(OC(F)F)cc2)cc1Br	42	-3	1
COc1ccccc1/C=C/c1cc(Br)c(O)c(Br)c1	0	-6	0
O=C(Nc1cc(Br)c(O)c(Br)c1)c1cc(F)cc(F)c1	35	12	10
COc1c(Cl)cc(C(=O)Nc2cc(Br)c(O)c(Br)c2)cc1Cl	26	4	9
O=C(O)c1ccccc1Nc1cccc(C(F)(F)F)c1	97	44	2
